In ChEMBL document CHEMBL1150672, “Chemical transformations on botryane skeleton. Effect on the cytotoxic activity” (J Nat Prod, 2003):
Converted amounts (≈) assume the structure as drawn.

Assays:
[1] = Cytotoxicity against human IMR90 cells after 24 hrs by MTT assay; type: cell-based, IMR-90; conditions: read-out: ID50
In short: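 IMR-90 embryonic fibroblasts (ATCC) were grown in DMEM with 10% FCS and 1% glutamine at 37 °C, 5% CO2. Cells were plated at 4 or 8×10^3/well and attached overnight. They were treated 24 h, in duplicate, with compounds from methanol stocks diluted in medium, with a methanol blank. MTT (5 mg/mL stock) was added for 4 h, formazan dissolved in DMSO, and read at 550 nm.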

[2] = Cytotoxicity against human Hs 578T cells after 24 hrs by MTT assay; type: functional; conditions: read-out: ID50 (the source's name)
In short: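 Hs578T cells (ATCC) were maintained in DMEM with 10% FCS, 1% glutamine and 10 μg/mL insulin. Cells were seeded at 4 or 8×10^3/well and allowed to adhere overnight at 37 °C. They were exposed 24 h, in duplicate, to compounds in methanol diluted with medium, with a methanol blank. MTT (5 mg/mL stock) was added for 4 h, formazan dissolved in DMSO, and A550 measured.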

[3] = Cytotoxicity against human U87MG cells after 24 hrs by MTT assay; type: functional, U-87MG ATCC; conditions: U-87 MG, read-out: ID50 (the source's name)
In short: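 U87-MG glioblastoma cells (ATCC) were grown in MEM with 10% FCS, 1% sodium pyruvate and 1% nonessential amino acids. Cells were seeded at 4 or 8×10^3/well and adhered overnight at 37 °C. They were exposed 24 h, in duplicate, to methanol-dissolved compounds diluted in medium, with a methanol blank. MTT (5 mg/mL stock) was added for 4 h, formazan dissolved in DMSO, and absorbance read at 550 nm.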

[4] = Cytotoxicity against HUVEC after 24 hrs by MTT assay; type: cell-based; conditions: human, read-out: ID50
In short: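 Primary HUVEC from newborns, grown in DMEM/medium 199 with 20% FCS, 10 mM HEPES, heparin and ECGS at 37 °C, 5% CO2. Cells were seeded at 4 or 8×10^3/well and attached overnight. Compounds were added from methanol solutions diluted in medium, with a methanol blank, for 24 h in duplicate. MTT (5 mg/mL stock) was added for 4 h, formazan dissolved in DMSO, and A550 read.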

MDA-MB-231 = assay: Cytotoxicity against human MDA-MB-231 cells after 24 hrs by MTT assay; type: functional; conditions: MDA-MB-231, 24 h, read-out: ID50 (the source's name)
In short: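 MDA-MB-231 cells (ATCC) were cultured in Leibovitz's L-15 with 10% FCS. Cells were seeded at 4 or 8×10^3/well and attached overnight at 37 °C. Compounds dissolved in methanol and diluted in medium were added for 24 h in duplicate, with a methanol blank. MTT (5 mg/mL stock) was added for 4 h, formazan taken up in DMSO, and A550 recorded.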

HT-1080 = assay: Cytotoxicity against human HT1080 cells after 24 hrs by MTT assay; type: functional; conditions: HT-1080, 24 h, read-out: ID50 (the source's name)
In short: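 HT-1080 cells (ATCC) were kept in DMEM with 10% FCS, 1% glutamine and 1% vitamins at 37 °C, 5% CO2. Cells were seeded at 4 or 8×10^3/well and attached overnight, then exposed for 24 h in duplicate to methanol-dissolved compounds diluted in medium, with a methanol blank. MTT (5 mg/mL stock) was given for 4 h, formazan solubilized in DMSO, and absorbance read at 550 nm.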

Compound: CC1(C)C[C@](C)(CO)c2c1ccc(CO)c2CO
- CC50 at 24 h [1]: > 10 mg/L
- IC50 [2]: > 10 mg/L
- IC50 [3]: > 10 mg/L
- CC50 at 24 h [4]: > 10 mg/L
- IC50 (MDA-MB-231): > 10 mg/L
- IC50 (HT-1080): > 10 mg/L

Compound: CC(=O)O[C@H]1C[C@@H](C)[C@@H]2COC[C@@]3(C)CC(C)(C)[C@H]1[C@]23O
- CC50 at 24 h [1]: > 10 mg/L
- IC50 [2]: > 10 mg/L
- IC50 [3]: > 10 mg/L
- CC50 at 24 h [4]: > 10 mg/L
- IC50 (MDA-MB-231): > 10 mg/L
- IC50 (HT-1080): > 10 mg/L

Compound: Cc1ccc2c(c1CO)[C@@](C)(CO)C[C@@]2(C)CO
- CC50 at 24 h [1]: > 10 mg/L
- IC50 [2]: > 10 mg/L
- IC50 [3]: > 10 mg/L
- CC50 at 24 h [4]: > 10 mg/L
- IC50 (MDA-MB-231): > 10 mg/L
- IC50 (HT-1080): > 10 mg/L

Compound: CC(=O)O[C@H]1C[C@@H](C)[C@@H](C=O)[C@@]2(O)[C@@H]1C(C)(C)C[C@]2(C)C=O
- CC50 at 24 h [1]: 10 mg/L (≈ 32.2 µM)
- IC50 [2]: 5 mg/L (≈ 16.1 µM)
- IC50 [3]: 5 mg/L (≈ 16.1 µM)
- CC50 at 24 h [4]: 10 mg/L (≈ 32.2 µM)
- IC50 (MDA-MB-231): 1 mg/L (≈ 3.22 µM)
- IC50 (HT-1080): 10 mg/L (≈ 32.2 µM)

Compound: CC(=O)O[C@H]1C[C@@H](C)[C@@H]2[C@H](O)OC[C@@]3(C)CC(C)(C)[C@H]1[C@]23O
- CC50 at 24 h [1]: > 10 mg/L
- IC50 [2]: > 10 mg/L
- IC50 [3]: > 10 mg/L
- CC50 at 24 h [4]: > 10 mg/L
- IC50 (MDA-MB-231): > 10 mg/L
- IC50 (HT-1080): > 10 mg/L

Compound: CC(=O)O[C@H]1C[C@@H](C)[C@H](C=O)[C@]2(O)[C@@H]1C(C)(C)C[C@@]2(C)C=O
- CC50 at 24 h [1]: 10 mg/L (≈ 32.2 µM)
- IC50 [2]: 1 mg/L (≈ 3.22 µM)
- IC50 [3]: 1 mg/L (≈ 3.22 µM)
- CC50 at 24 h [4]: 5 mg/L (≈ 16.1 µM)
- IC50 (MDA-MB-231): 0.1 mg/L (≈ 0.322 µM)
- IC50 (HT-1080): 5 mg/L (≈ 16.1 µM)

Compound: Cc1ccc2c(c1C=O)[C@@](C)(C=O)CC2(C)C
- CC50 at 24 h [1]: 10 mg/L (≈ 43.4 µM)
- IC50 [2]: 1 mg/L (≈ 4.34 µM)
- IC50 [3]: 5 mg/L (≈ 21.7 µM)
- CC50 at 24 h [4]: 5 mg/L (≈ 21.7 µM)
- IC50 (MDA-MB-231): 10 mg/L (≈ 43.4 µM)
- IC50 (HT-1080): 1 mg/L (≈ 4.34 µM)

Compound: CC(=O)O[C@H]1C[C@@H](C)[C@H](C(=O)O)[C@@]2(O)[C@@H]1C(C)(C)C[C@]2(C)C=O
- CC50 at 24 h [1]: > 10 mg/L
- IC50 [2]: > 10 mg/L
- IC50 [3]: > 10 mg/L
- CC50 at 24 h [4]: > 10 mg/L
- IC50 (MDA-MB-231): > 10 mg/L
- IC50 (HT-1080): > 10 mg/L

Compound: C[C@@H]1C[C@H](O)[C@H]2C(C)(C)C[C@]3(C)COC[C@@H]1[C@@]23O
- CC50 at 24 h [1]: > 10 mg/L
- IC50 [2]: > 10 mg/L
- IC50 [3]: > 10 mg/L
- CC50 at 24 h [4]: > 10 mg/L
- IC50 (MDA-MB-231): > 10 mg/L
- IC50 (HT-1080): > 10 mg/L

Compound: CC(=O)O[C@H]1C[C@@H](C)[C@@H]2COC(C)(C)OC[C@@]3(C)CC(C)(C)[C@H]1[C@]23O
- CC50 at 24 h [1]: > 10 mg/L
- IC50 [2]: > 10 mg/L
- IC50 [3]: > 10 mg/L
- CC50 at 24 h [4]: > 10 mg/L
- IC50 (MDA-MB-231): > 10 mg/L
- IC50 (HT-1080): > 10 mg/L

Compound: CC(=O)O[C@H]1C[C@@H](C)[C@@H]2C(=O)OC[C@@]3(C)CC(C)(C)[C@H]1[C@]23O
- CC50 at 24 h [1]: > 10 mg/L
- IC50 [2]: > 10 mg/L
- IC50 [3]: > 10 mg/L
- CC50 at 24 h [4]: > 10 mg/L
- IC50 (MDA-MB-231): > 10 mg/L
- IC50 (HT-1080): > 10 mg/L

Compound: C[C@@H]1CC=C2C(=C1C=O)[C@@](C)(C=O)CC2(C)C
- CC50 at 24 h [1]: 1 mg/L (≈ 4.3 µM)
- IC50 [2]: 1 mg/L (≈ 4.3 µM)
- IC50 [3]: 1 mg/L (≈ 4.3 µM)
- CC50 at 24 h [4]: 1 mg/L (≈ 4.3 µM)
- IC50 (MDA-MB-231): 0.1 mg/L (≈ 0.43 µM)
- IC50 (HT-1080): 1 mg/L (≈ 4.3 µM)

Compound: CC(=O)O[C@H]1C[C@@H](C)[C@@H]2[C@@H](O)[C@H](O)[C@@]3(C)CC(C)(C)[C@H]1[C@]23O
- CC50 at 24 h [1]: > 10 mg/L
- IC50 [2]: > 10 mg/L
- IC50 [3]: > 10 mg/L
- CC50 at 24 h [4]: > 10 mg/L
- IC50 (MDA-MB-231): > 10 mg/L
- IC50 (HT-1080): > 10 mg/L
